Measured values of several laboratories.

COc1c(N2CC3CCCNC3C2)c(F)cc2c(=O)c(C(=O)OCc3cnc([N+](=O)[O-])s3)cn(C3CC3)c12 (centres unmarked)
MIC (Escherichia coli; microbial growth; ATCC25922): 0.09 µM

Oc1c(Cl)cc(Cl)cc1-c1[nH]c(Cl)c(Cl)c1Cl
MIC (Staphylococcus aureus; microbial growth; BAA44 MRSA): 0.06 µM

O=c1ccc2nc3ccc(O)cc3oc-2c1
MIC (Escherichia coli; microbial growth; 24 h): > 32 µg/mL

Oc1c(Br)cc(Br)cc1-c1[nH]c(Br)c(Br)c1Br
MIC (Staphylococcus aureus; microbial growth; ATCC29213 MSSA): 0.58 µM

O=c1ccc2nc3ccc(OCc4ccc([N+](=O)[O-])o4)cc3oc-2c1
MIC (Staphylococcus aureus; microbial growth; MRSA; 24 h): > 32 µg/mL

COc1c(N2C[C@@H]3CCCN[C@@H]3C2)c(F)cc2c(=O)c(C(=O)O)cn(C3CC3)c12
MIC (Escherichia coli; microbial growth; ATCC25922): 0.03 µM

N.N.[Cl][Pt][Cl]
IC50 (HK-2; cell growth or viability, MTT; 72 h): 7.59 µM

CN[C@H](CC(C)C)C(=O)N[C@H]1C(=O)N[C@@H](CC(N)=O)C(=O)N[C@H]2C(=O)N[C@H]3C(=O)N[C@H](C(=O)N[C@H](C(=O)O)c4cc(O)cc(O)c4-c4cc3ccc4O)[C@H](O)c3ccc(c(Cl)c3)Oc3cc2cc(c3O[C@@H]2O[C@H](CO)[C@@H](O)[C@H](O)[C@H]2O[C@H]2C[C@](C)(N)[C@H](O)[C@H](C)O2)Oc2ccc(cc2Cl)[C@H]1O
MIC (Staphylococcus aureus; microbial growth, broth dilution; MRSA; 24 h, drug-resistant strain): 0.67 µM
